The results in this text go back to ChEMBL document CHEMBL5154713, “Illuminating a Dark Kinase: Structure-Guided Design, Synthesis, and Evaluation of a Potent Nek1 Inhibitor and Its Effects on the Embryonic Zebrafish Pronephros” (J Med Chem, 2022).

Each structure is given as a SMILES string. Where only a bound is given, the exact number is not on record here.

The target of data set [1] is Protein kinase C eta type (Homo sapiens) (UniProt P24723). Nature of the data set: Inhibition of recombinant human full length PKCeta (2 to end residues) assessed as residual activity at 1 uM using ERMRPRKRQGSVRRRV as substrate incubated for 40 mins in presence of [gamma-33P]-ATP by scintillation counting method relative to control. The procedure, abridged: (§1)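 Commercial radiometric panel of 50 kinases. Each recombinant human kinase was tested at a single compound concentration of 1 μM. ATP was set within 15 μM of the apparent Km for ATP for each kinase. Residual activity is relative to control and is the mean of two independent experiments.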
Chain of Protein kinase C eta type (Homo sapiens) (P24723 whole entry): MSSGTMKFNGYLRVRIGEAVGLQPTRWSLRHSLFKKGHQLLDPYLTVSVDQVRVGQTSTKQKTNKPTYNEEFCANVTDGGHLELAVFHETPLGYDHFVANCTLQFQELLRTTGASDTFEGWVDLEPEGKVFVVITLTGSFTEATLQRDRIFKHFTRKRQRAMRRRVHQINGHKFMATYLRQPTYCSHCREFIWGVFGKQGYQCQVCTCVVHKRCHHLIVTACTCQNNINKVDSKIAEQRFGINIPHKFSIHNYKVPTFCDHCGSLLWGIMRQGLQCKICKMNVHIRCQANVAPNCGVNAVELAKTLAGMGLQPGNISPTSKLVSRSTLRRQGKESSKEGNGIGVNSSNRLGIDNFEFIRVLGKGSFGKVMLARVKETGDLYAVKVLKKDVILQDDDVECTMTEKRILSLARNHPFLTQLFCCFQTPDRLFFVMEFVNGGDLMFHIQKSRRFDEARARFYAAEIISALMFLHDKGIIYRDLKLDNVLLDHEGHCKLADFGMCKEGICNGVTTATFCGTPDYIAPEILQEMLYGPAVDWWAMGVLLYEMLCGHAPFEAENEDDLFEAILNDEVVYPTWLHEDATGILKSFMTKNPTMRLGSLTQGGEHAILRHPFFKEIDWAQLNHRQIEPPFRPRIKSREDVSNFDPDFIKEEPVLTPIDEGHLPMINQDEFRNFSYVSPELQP

In data set [2] the target is MAP kinase-activated protein kinase 5 (Homo sapiens) (UniProt Q8IW41). Nature of the data set: Inhibition of human full length PRAK assessed as residual activity at 1 uM using KKLRRTLSVA as substrate incubated for 40 mins in presence of [gamma 33P]-ATP by radiometric scintillation counting assay relative to control. A digest of the protocol:
as §1

Data set [3] deals with Tyrosine-protein kinase ABL1 (Homo sapiens), P00519 [Q252H]. Nature of the data set: Inhibition of human Abl Q252H mutant (27 to end residues) assessed as residual activity at 1 uM using EAIYAAPFAKKK as substrate incubated for 40 mins in presence of [gamma 33P]-ATP by radiometric scintillation counting assay relative to control. A digest of the protocol: as §1
The target in data set [4] is T1, Serine/threonine-protein kinase Nek1 (Homo sapiens, UniProt Q96PY6).
T1 sequence (Q96PY6 whole entry): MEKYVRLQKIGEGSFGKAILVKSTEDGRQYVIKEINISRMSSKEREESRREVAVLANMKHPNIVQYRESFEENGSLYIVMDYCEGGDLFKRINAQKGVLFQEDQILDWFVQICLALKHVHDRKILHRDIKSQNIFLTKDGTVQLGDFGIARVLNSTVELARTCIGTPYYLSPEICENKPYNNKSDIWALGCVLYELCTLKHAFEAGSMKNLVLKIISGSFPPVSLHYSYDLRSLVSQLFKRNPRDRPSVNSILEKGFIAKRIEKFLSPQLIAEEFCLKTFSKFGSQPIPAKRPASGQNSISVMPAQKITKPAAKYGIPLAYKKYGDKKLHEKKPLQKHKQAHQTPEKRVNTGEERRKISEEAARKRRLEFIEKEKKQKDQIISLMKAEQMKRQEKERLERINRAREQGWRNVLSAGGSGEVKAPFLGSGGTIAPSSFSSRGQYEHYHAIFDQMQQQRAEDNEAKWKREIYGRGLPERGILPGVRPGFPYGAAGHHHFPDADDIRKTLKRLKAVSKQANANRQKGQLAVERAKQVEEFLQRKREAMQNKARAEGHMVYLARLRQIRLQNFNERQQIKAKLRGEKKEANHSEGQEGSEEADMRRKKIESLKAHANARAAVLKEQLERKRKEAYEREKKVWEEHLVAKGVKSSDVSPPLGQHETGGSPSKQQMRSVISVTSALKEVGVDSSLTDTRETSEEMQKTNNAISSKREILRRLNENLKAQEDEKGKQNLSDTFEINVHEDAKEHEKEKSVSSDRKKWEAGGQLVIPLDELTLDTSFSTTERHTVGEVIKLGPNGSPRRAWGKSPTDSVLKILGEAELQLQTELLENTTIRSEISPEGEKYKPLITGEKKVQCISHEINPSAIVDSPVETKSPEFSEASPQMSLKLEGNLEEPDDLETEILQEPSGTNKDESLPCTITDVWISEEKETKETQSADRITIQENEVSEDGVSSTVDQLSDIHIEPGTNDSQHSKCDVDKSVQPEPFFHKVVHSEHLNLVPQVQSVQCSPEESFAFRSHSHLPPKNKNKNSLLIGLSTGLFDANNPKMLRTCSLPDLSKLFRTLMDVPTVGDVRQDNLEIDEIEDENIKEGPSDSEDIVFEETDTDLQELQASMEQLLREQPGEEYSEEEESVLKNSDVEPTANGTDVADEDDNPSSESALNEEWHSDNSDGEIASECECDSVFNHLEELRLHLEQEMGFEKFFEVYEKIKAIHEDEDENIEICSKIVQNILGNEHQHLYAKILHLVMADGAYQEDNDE
Nature of the data set: Inhibition of human recombinant NEK1 (1 to 505 residues) using ULight-p70 S6K peptide as substrate incubated for 30 mins by LANCE Ultra TR-FRET assay. A digest of the protocol:
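Recombinant human Nek1 (1−505, 0.02 nM) in 50 mM HEPES pH 7.5, 1 mM EGTA, 10 mM MgCl2, 0.2 mM DTT, 0.01% Tween20, with 50 nM ULight-p70 S6K peptide and 60 μM ATP, 30 min at 22 °C. Stopped with EDTA plus Eu anti-phospho antibody, 1 h signal development. Ten half-log concentrations from 30 μM (10 μM for some) to 1 nM. Mean of two experiments.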

The target in data set [5] is Casein kinase I isoform gamma-1 (Homo sapiens) (UniProt Q9HCP0). Nature of the data set: Inhibition of recombinant human CK1gamma1 (25 to 355 residues) assessed as residual activity at 1 uM using KRRRALS(p)VASLPGL as substrate measured after 40 mins in presence of [gamma33P]ATP by radiometric scintillation counting method relative to control. A digest of the protocol: as §1
Chain of Casein kinase I isoform gamma-1 (Homo sapiens) (Q9HCP0 whole entry, looked up, the tested form may be a part, canonical isoform): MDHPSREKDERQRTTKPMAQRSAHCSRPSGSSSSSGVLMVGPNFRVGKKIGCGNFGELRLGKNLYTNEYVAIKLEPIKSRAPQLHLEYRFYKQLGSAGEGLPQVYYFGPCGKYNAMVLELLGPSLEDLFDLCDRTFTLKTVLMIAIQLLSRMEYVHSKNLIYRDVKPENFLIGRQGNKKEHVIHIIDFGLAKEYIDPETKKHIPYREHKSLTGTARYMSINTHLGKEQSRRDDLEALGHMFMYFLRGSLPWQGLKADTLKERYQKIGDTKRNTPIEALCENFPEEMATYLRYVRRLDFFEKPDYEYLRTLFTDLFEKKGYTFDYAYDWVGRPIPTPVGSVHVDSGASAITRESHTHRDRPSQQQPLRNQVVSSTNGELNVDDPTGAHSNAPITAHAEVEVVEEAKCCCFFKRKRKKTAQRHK

Data set [6] in a line: Toxicity in wild-type Zebrafish embryos assessed as effect on body curvature at 0.05 to 30 uM measured upto 120 hrs. Details: species or system Danio rerio. The settings on record: in vivo, dose 0.05-30 µM. A digest of the protocol: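 Wild-type embryos, 15 per group with intact chorions, dosed at 6 hpf with 0.05–30 μM final concentrations in E3, diluted from a DMSO stock. Survival checked every 24 h by heartbeat over 120 h, and phenotypes assessed visually. At least triplicate, 5 replicates at 30 μM.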

Chain of MAP kinase-activated protein kinase 5 (Homo sapiens) (Q8IW41 whole entry): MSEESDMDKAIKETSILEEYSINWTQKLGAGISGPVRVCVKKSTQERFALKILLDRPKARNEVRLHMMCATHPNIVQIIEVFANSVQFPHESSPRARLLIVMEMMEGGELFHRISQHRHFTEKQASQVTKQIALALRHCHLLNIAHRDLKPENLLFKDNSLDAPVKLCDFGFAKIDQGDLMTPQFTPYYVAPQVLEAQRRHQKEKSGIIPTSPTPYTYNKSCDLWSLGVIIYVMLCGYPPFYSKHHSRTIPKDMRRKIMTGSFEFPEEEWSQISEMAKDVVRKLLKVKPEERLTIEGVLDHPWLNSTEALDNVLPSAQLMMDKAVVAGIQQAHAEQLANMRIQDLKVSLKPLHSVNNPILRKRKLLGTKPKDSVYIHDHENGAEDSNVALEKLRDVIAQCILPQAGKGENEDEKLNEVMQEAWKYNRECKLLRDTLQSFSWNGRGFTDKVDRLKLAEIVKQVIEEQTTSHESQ

`O=S(=O)(N[C@@H](CO)Cc1c[nH]c2ccccc12)c1ccc(-c2ccnc3[nH]ccc23)cc1`: the Activity in data set [1] is greater than 75%; in data set [2], greater than 75%; in data set [3] it was greater than 75%; in data set [5], greater than 75%; in data set [6] it was “Non-Toxic”. In data set [4], the half-inhibitory concentration (IC50) was 330 nM.
